Laboratory results reported in ChEMBL document CHEMBL1134438, “Stepwise modulation of neurokinin-3 and neurokinin-2 receptor affinity and selectivity in quinoline tachykinin receptor antagonists” (J Med Chem, 2001).

Experiments:
Substance-K receptor [1] = molecular target: T1, Substance-K receptor (Homo sapiens, UniProt P21452); test: Displacement of [125 I]-NKA binding to tachykinin receptor 2 in CHO membranes; type: cell membranes
T1 sequence (P21452 whole entry): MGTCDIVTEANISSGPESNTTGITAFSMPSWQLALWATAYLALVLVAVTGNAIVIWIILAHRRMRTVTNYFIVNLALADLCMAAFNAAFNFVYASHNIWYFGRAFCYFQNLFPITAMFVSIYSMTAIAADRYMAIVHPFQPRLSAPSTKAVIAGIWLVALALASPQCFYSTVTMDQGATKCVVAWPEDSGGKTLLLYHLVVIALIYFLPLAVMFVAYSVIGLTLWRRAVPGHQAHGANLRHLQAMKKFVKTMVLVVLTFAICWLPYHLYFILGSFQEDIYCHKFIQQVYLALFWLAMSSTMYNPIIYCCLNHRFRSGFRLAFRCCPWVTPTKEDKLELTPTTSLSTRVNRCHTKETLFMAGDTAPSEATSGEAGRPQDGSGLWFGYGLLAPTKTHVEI
Procedure, shortened: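 hNK-2-CHO crude membranes (~10 µg protein) were incubated with 0.15 nM [125I]-NKA for 90 min at 25 °C in Tris pH 7.4 buffer containing MnCl2, phosphoramidon and ovalbumin. Filtered through GF/C soaked in 0.1% PEI. Nonspecific binding defined with 0.5 µM cold NKA. Ki from IC50 by Cheng-Prusoff; duplicate curves, n = 3-5.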

Neuromedin-K receptor [2] = molecular target: T2, Neuromedin-K receptor (Homo sapiens, UniProt P29371); test: Displacement of [125 I]-[MePhe]-NKB binding to hNK-3-CHO (Chinese hamster ovary) membranes
T2 sequence (P29371 whole entry): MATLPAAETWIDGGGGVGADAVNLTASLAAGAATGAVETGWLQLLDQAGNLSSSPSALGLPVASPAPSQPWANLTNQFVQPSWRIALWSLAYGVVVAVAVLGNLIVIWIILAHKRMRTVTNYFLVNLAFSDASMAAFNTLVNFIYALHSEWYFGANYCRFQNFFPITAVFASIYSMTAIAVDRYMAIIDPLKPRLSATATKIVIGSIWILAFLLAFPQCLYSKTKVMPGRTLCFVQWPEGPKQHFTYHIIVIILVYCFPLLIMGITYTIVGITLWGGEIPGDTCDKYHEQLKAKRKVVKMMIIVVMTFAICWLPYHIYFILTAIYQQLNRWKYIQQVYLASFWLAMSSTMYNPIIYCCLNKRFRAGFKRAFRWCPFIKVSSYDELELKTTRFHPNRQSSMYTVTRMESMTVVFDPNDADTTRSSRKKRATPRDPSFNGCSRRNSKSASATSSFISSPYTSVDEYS
Procedure, shortened: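 hNK-3-CHO crude membranes (~15 µg protein) were incubated with 0.15 nM [125I]-[MePhe7]-NKB in 50 mM Tris pH 7.4, 4 mM MnCl2, 1 µM phosphoramidon, 0.1% ovalbumin for 90 min at 25 °C. Filtered through BSA-presoaked GF/C, then scintillation counted. Nonspecific binding defined with 0.5 µM cold [MePhe7]-NKB. Ki from IC50 by Cheng-Prusoff; duplicates, n = 3-5.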

[3] = Selectivity ratio (hNK-2/hNK-3) of the compound
Mu-type opioid receptor = Mu-type opioid receptor (Homo sapiens, UniProt P35372); test: Binding affinity towards human mu-opioid receptors in CHO (Chinese hamster ovary) cell lines; type: cell-based
Chain of Mu-type opioid receptor (P35372 whole entry): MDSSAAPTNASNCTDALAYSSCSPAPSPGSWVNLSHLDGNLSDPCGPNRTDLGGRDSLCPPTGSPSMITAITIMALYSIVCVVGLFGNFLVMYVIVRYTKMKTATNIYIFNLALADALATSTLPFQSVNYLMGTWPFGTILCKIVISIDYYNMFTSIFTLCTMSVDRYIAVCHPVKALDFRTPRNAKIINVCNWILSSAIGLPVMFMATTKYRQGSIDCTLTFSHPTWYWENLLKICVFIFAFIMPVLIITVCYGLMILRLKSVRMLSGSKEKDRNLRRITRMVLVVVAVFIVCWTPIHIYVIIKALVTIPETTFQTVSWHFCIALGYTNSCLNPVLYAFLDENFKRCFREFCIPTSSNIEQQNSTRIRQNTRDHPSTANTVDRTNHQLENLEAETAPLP
Procedure, shortened: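 CHO cells stably expressing hMOR grown in serum-free suspension culture; membranes made by hypotonic lysis in 10 mM potassium phosphate pH 7.2 with 3 mM MgCl2. Binding run in triplicate at 10 µg/mL protein with 0.4-0.5 nM radioligand for 60 min at 30 °C. Nonspecific binding defined with 10 µM naloxone; filtration and scintillation counting. Duplicate concentration-response curves, n = 3-5 for potent compounds.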

Neuromedin-K receptor [4] = molecular target: T2, Neuromedin-K receptor; test: (§1) Cellular functional antagonistic activity against NKB-induced [Ca2+] mobilization in HEK cells stably expressing the hNK-3 receptor; type: cell-based, HEK293; conditions: read-out: pA2 (converted)
[5] = molecular target: T3, Neuromedin-K receptor (Homo sapiens) (UniProt P29371); test: as §1; type: cell-based; conditions: HEK293
T3 sequence (whole entry): T2 sequence (P29371 whole entry)

Substance-K receptor [6] = molecular target: T1, Substance-K receptor; test: Cellular functional antagonistic activity against NKA-induced [Ca2+] mobilization in HEK cells stably expressing the tachykinin receptor 2; conditions: read-out: pA2 (converted)
[7] = molecular target: T4, Substance-K receptor (Homo sapiens) (UniProt P21452); test: as above; conditions: HEK293
T4 sequence (whole entry): T1 sequence (P21452 whole entry)

SMILES	Ki (Substance-K receptor [1]) [nM]	Ki (Neuromedin-K receptor [2]) [nM]	Ratio [3]	Ki (Mu-type opioid receptor) [nM]	Kb (Neuromedin-K receptor [4]) [nM]	Kb [5] [nM]	Kb (Substance-K receptor [6]) [nM]	Kb [7] [nM]
CC(C)NC(=O)c1c(CN2CCN(C(C)C)CC2)c(-c2ccccc2)nc2ccccc12	811	> 12000	< 0.1	–	–	–	–	–
CC[C@H](NC(=O)c1c(O)c(-c2ccccc2)nc2ccccc12)c1ccccc1 [TALNETANT]	–	–	–	1860	–	–	–	–
C[C@H](NC(=O)c1c(CN2CCC(N)CC2)c(-c2ccccc2)nc2ccccc12)C1CCCCC1	33	31.2	1.1	1780	–	–	–	–
CC(C)N1CCN(Cc2c(-c3ccccc3)nc3ccccc3c2C(=O)NC2CCCCC2)CC1	4.2	1250	0.003	226	–	–	–	–
CCC(CC)NC(=O)c1c(CN2CCN(C(C)C)CC2)c(-c2ccccc2)nc2ccccc12	18.5	1210	0.015	–	–	–	–	–
C[C@H](NC(=O)c1c(CN2CCOCC2)c(-c2ccccc2)nc2ccccc12)C1CCCCC1	6.1	4.6	1.3	> 2500	–	–	–	–
CC[C@H](NC(=O)c1c(CN2CCCCC2)c(-c2ccccc2)nc2ccccc12)c1ccccc1	276	7	39	> 2500	–	–	–	–
C[C@H](NC(=O)c1c(CN2CCNCC2)c(-c2ccccc2)nc2ccccc12)C1CCCCC1	2.4	3.4	0.7	172	–	–	–	–
CC[C@H](NC(=O)c1c(CN2CCN(C3CCCCC3)CC2)c(-c2ccccc2)nc2ccccc12)c1ccccc1	1.6	1.2	1.3	15.8	–	–	–	–
CC[C@H](NC(=O)c1c(CN2CCC(N3CCCCC3)CC2)c(-c2ccccc2)nc2ccccc12)c1ccccc1	4.6	1.5	3.1	919	–	–	–	–
CC(C)C(=O)N1CCN(Cc2c(-c3ccccc3)nc3ccccc3c2C(=O)N[C@@H](C)C2CCCCC2)CC1	1.2	1.4	0.9	> 2500	–	–	–	–
CC(C)N1CCN(Cc2c(-c3ccccc3)nc3ccccc3c2C(=O)N[C@@H](C)C2CCCCC2)CC1	0.7	1.9	0.4	195	–	–	–	–
C[C@H](NC(=O)c1c(CN2CCC(N3CCOCC3)CC2)c(-c2ccccc2)nc2ccccc12)C1CCCCC1	0.8	0.8	1	> 2500	–	–	–	–
CC(C)C(C)NC(=O)c1c(CN2CCN(C(C)C)CC2)c(-c2ccccc2)nc2ccccc12 (centres undefined)	9.2	454	0.02	–	–	–	–	–
C[C@H](NC(=O)c1c(CN2CCC(N3CCCCC3)CC2)c(-c2ccccc2)nc2ccccc12)C(C)(C)C	1	193	0.005	≥ 2000	–	–	–	–
CC(C)[C@H](NC(=O)c1c(CN2CCN(C(C)C)CC2)c(-c2ccccc2)nc2ccccc12)c1ccccc1	1.5	1.2	1.2	120	–	–	–	–
CC[C@H](NC(=O)c1c(CN(C)C)c(-c2ccccc2)nc2ccccc12)c1ccccc1	172	2.2	78	1680	–	–	–	–
CC[C@H](NC(=O)c1c(CN2CCN(C(C)C)CC2)c(-c2ccccc2)nc2ccccc12)c1ccccc1	–	–	3.1	98.6	–	–	–	–
CC(C)[C@H](NC(=O)c1c(CN(C)C)c(-c2ccccc2)nc2ccccc12)c1ccccc1	51.6	–	16	> 2500	–	–	–	–
CC[C@H](NC(=O)c1c(CN2CCNCC2)c(-c2ccccc2)nc2ccccc12)c1ccccc1	22.2	4.7	4.7	203	–	–	–	–
C[C@H](NC(=O)c1c(CN2CCC(N3CCCCC3)CC2)c(-c2ccccc2)nc2ccccc12)C1CCCCC1	0.6	1.7	0.3	1320	2	2.6	10	9.9
